Calls of active or inactive are those of the source. The calls are words filed in the database; no cut-off is given here.

Experiment [1] concerns SK-BR-3. The experiment in a line: Antiproliferative activity against estrogen receptor-deficient human SKBR3 cells expressing HER2. The class given is functional. In outline: (§1)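 Cell proliferation assay against SKBr3 (ER-negative, HER2-overexpressing) and MCF-7 (ER-positive) breast cancer cells. Values are mean ± standard deviation of at least two separate experiments, each performed in triplicate.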

Experiment [2] has as its system MCF7. In words: Antiproliferative activity against human MCF7 cells expressing estrogen receptor. The class given is functional. Put shortly:
as §1

Experiment [3] has as its target T1, Heat shock protein HSP90 (Homo sapiens) (UniProt P07900+P08238). In words: Inhibition of Hsp90 in human MCF7 cells assessed as degradation after 24 hrs by Western blot analysis. Background: In western blotting, separated proteins are transferred to a membrane and probed.
Experiment [4] deals with T1, Heat shock protein HSP90 (Homo sapiens). The experiment in a line: Inhibition of Hsp90 in human MCF7 cells assessed as Akt degradation after 24 hrs by Western blot analysis. In kind it is cell-based. In outline: (§2)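 MCF-7 breast cancer cells were treated for 24 h with a range of compound concentrations. Cell lysates were probed by Western blot for Her2, Raf, Akt and Hsp90, with actin as a non-client control.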

Experiment [5] shares this target. In words: Inhibition of Hsp90 in human MCF7 cells assessed as Her2 degradation after 24 hrs by Western blot analysis. In kind it is cell-based. Put shortly: as §2
Experiment [6] shares this target. The experiment in a line: Inhibition of Hsp90 in human MCF7 cells assessed as Raf degradation after 24 hrs by Western blot analysis. The class given is cell-based. Put shortly:
as §2

Experiment [7] deals with T2, Heat shock protein HSP 90 (Oryctolagus cuniculus) (UniProt P11500).
T2 sequence (whole entry): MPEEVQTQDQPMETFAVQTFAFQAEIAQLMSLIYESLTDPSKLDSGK
As to conditions: 1 ug/ml.

Experiment [8] deals with T2, Heat shock protein HSP 90 (Oryctolagus cuniculus). The settings on record: 1 ug/ml. This is another data set of the same source.
The target in experiment [9] is T1, Heat shock protein HSP90 (Homo sapiens). In words: Inhibition of Hsp90 in human MCF7 cells assessed as Akt degradation at 50 to 1000 uM by Western blot analysis. The class given is cell-based.
Experiment [10] deals with T2, Heat shock protein HSP 90 (Oryctolagus cuniculus). The experiment in a line: Inhibition of Hsp90-dependent activation of [35S]-labeled His-tagged […] in rabbit reticulocyte lysate at 2 mM by anti-His-tag pull down assay.
Experiment [11] deals with T1, Heat shock protein HSP90 (Homo sapiens). In words: Inhibition of Hsp90 in human MCF7 cells assessed as Her2 degradation at 50 to 1000 uM by Western blot analysis. The class given is cell-based.
For experiment [12], the target named is T2, Heat shock protein HSP 90 (Oryctolagus cuniculus). In words: Inhibition of Hsp90-dependent activation of [35S]-labeled His-tagged […] in rabbit reticulocyte lysate by anti-His-tag pull down assay.
For experiment [13], the target named is T1, Heat shock protein HSP90 (Homo sapiens). In words: Inhibition of Hsp90 in human MCF7 cells assessed as Hsp90 degradation at 50 to 1000 uM by Western blot analysis. In kind it is cell-based.
Experiment [14] addresses T2, Heat shock protein HSP 90 (Oryctolagus cuniculus). In words: Inhibition of Hsp90-dependent maturation of [35S]-labeled His-tagged […] in rabbit reticulocyte lysate at 2 mM by anti-His-tag pull down assay.
Experiment [15] deals with T1, Heat shock protein HSP90 (Homo sapiens). In words: Inhibition of Hsp90 in human MCF7 cells assessed as Raf degradation at 50 to 1000 uM by Western blot analysis. The class given is cell-based.
For experiment [16], the species on record is Oryctolagus cuniculus. In words: Inhibition of Hsp90/Cdc37 interaction with [35S]-labeled His-tagged […] in rabbit reticulocyte lysate at 2 mM by Western blot analysis.

Turning to `COc1cc(C2Oc3cc(/C=C/C(=O)c4ccccc4O)ccc3OC2CO)ccc1O` (configuration not stated), the figures for the Activity in experiment [1] and in [2] were 19.87 µM and 12.07 µM, respectively.
On the same counts, the results for `COc1cc(C2Oc3cc(/C=C/C(=O)c4c(O)cc(O)cc4O)ccc3OC2CO)ccc1O` (configuration not stated) are 111.4 µM and 109.3 µM.
Take `COc1cc(C2Oc3cc(C4CC(=O)c5cc(O)ccc5O4)ccc3OC2CO)ccc1O` (configuration not stated): the inhibition result in experiment [3], in experiment [4], in experiment [5] and in [6] was “Dose-dependent effect” each time. Also, the Activity in [1] was found to be 15.63 µM; in experiment [2], 15.62 µM.
For `COc1cc(C2Oc3cc(C4CC(=O)c5ccc(O)cc5O4)ccc3OC2CO)ccc1O` (configuration not stated), the Activity in experiment [1] stood at 41.91 µM; in [2], 41.58 µM.
Taken in the same sequence, the figures for `COc1cc(C2Oc3cc(C4Oc5cccc(O)c5C(=O)C4O)ccc3OC2CO)ccc1O` (configuration not stated) were 11.9 µM and 17.66 µM.
Taken in the same sequence, the figures for `COc1cc(C2Oc3cc(C4CC(=O)c5c(O)cccc5O4)ccc3OC2CO)ccc1O` (configuration not stated) were 47.73 µM and 50.32 µM.
For the compound `COc1cc(C2Oc3cc([C@H]4Oc5cc(O)cc(O)c5C(=O)[C@@H]4O)ccc3OC2CO)ccc1O` (stereo in doubt; 24) [SILIBININ], the figures for the Activity in experiment [1] and in experiment [2] were 196.3 µM and 196.4 µM, respectively.
Taken in the same sequence, the figures for `COc1cc(C2Oc3cc(C4CC(=O)c5c(O)cc(O)cc5O4)ccc3OC2CO)ccc1O` (configuration not stated) were 101.2 µM and 104.2 µM.
`COC1=C2C[C@@H](C)C[C@H](OC)[C@H](O)[C@@H](C)/C=C(\C)[C@H](OC(N)=O)[C@@H](OC)/C=C\C=C(/C)C(=O)NC(=CC1=O)C2=O`: the inhibition result in [7] and in experiment [8] was “Active” throughout.
As to `O=C1c2c(O)cc(O)cc2OC(c2ccc3c(c2)OC(c2ccc(O)cc2)C(CO)O3)C1O` (configuration not stated), the Activity in experiment [1] was 210.6 µM; in [2], 138.7 µM.
As for `COc1cc(C2Oc3cc(C4CC(=O)c5ccccc5O4)ccc3OC2CO)ccc1O` (configuration not stated), the Activity in experiment [1] is 16.25 µM; in experiment [2], 13.66 µM.
Turning to `COc1cc(C2Oc3cc(C4Oc5ccccc5C(=O)C4O)ccc3OC2CO)ccc1O` (configuration not stated), the inhibition entry in experiment [3], in experiment [4], in experiment [5] and in experiment [6] was “Dose-dependent effect” throughout. Also, the Activity in experiment [1] stood at 11.12 µM; in experiment [2], 13.42 µM.
With `COc1cc(C2Oc3cc([C@H]4Oc5cc(O)cc(O)c5C(=O)[C@@H]4O)ccc3OC2CO)ccc1O` (stereo in doubt), the inhibition result in experiment [9], in experiment [10], in experiment [11], in [13], in [14] and in experiment [15] was “Active” in each case. Further, the inhibition entry in [12] is “Dose-dependent effect”. Moreover, in experiment [16], the inhibition result is “inactive”.
`COc1cc(C2Oc3cc(/C=C/C(=O)c4ccc(O)cc4O)ccc3OC2CO)ccc1O` (configuration not stated): the Activity was 37.14 µM in [1] and 16.91 µM in experiment [2].
On the same counts, the results for `COc1cc(C2Oc3cc(C4Oc5ccc(O)cc5C(=O)C4O)ccc3OC2CO)ccc1O` (configuration not stated) are 13.41 µM and 17.8 µM.
Taken in the same sequence, the figures for `COc1cc(C2Oc3cc(C4Oc5cc(O)ccc5C(=O)C4O)ccc3OC2CO)ccc1O` (configuration not stated) were 16.04 µM and 11.92 µM.
As to `COc1cc(C2Oc3cc(/C=C/C(=O)c4c(O)cccc4O)ccc3OC2CO)ccc1O` (configuration not stated), the Activity worked out at 25.03 µM in experiment [1] and 22.58 µM in experiment [2].
On the same counts, the results for `COc1cc(C2Oc3cc(/C=C/C(=O)c4cc(O)ccc4O)ccc3OC2CO)ccc1O` (configuration not stated) are 35.84 µM and 12.17 µM.
Taken in the same sequence, the figures for `COc1cc(C2Oc3cc([C@H]4Oc5cc(O)cc(O)c5C(=O)[C@@H]4O)ccc3OC2CO)ccc1O` (stereo in doubt) [SILIBININ] were 197 µM and 222.8 µM.

Values taken from ChEMBL document CHEMBL1772946, “Identification and initial SAR of silybin: an Hsp90 inhibitor” (Bioorg Med Chem Lett, 2011).
